Compounds with a hit are over-represented: about 1.3% of the library has one in this group of screens.
TbMetRS inhib – T. brucei MetRS inhibitors, primary screen, biochemical, luminescence; inhibition, % at 11.9 µM; AID 624268, 2012; methionyl-tRNA synthetase (Trypanosoma brucei brucei); 360,000 compounds, 0.4% hits; purified T. brucei MetRS, ATP depletion, Kinase-Glo luminescence;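 active = inhibition above a per-plate cutoff of the control wells' mean inhibition plus 3 SD, cut at about 5.5% in these data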;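 note: 0% = DMSO wells median and 100% = median of wells with control inhibitor compound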
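Test system – parasite MetRS enzyme · Reagent – substrates ATP, L-methionine and bulk Escherichia coli tRNA · Doses – 11.9 µM compound single dose, 0.9% DMSO · Times – 15 min enzyme-compound preincubation, 2 h reaction, 10 min detection, 25 °C · Signal – Kinase-Glo luminescence, ATP depletion format · Controls – DMSO-only wells as low control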
NS3 helicase inh – inhibitors of HCV NS3 helicase, primary screen, biochemical, Cy5 molecular beacon fluorescence; inhibition, % at 10.9 µM; 290,000 compounds, 0.56% hits; NS3 helicase DNA unwinding; AID 1800, 2009; Hepatitis C virus NS3 helicase;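 active = inhibition above the mean of all tested compounds plus 3 SD, set per campaign, cut at about 35% in these data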;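 note: 0% = DMSO wells and 100% = thioflavine S control wells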
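Control set: DMSO versus 110 µM thioflavine S; Material: NS3 helicase fragment of HCV; Measured by: Cy5 fluorescence at 0 and 60 min, beacon hairpin quenching; Read-out basis: percent inhibition from t60/t0 fluorescence ratio; Times: reaction time 60 min, 25 °C; Repeats: single replicate; Compound dosing: single dose, 10.9 µM nominal final, DMSO 0.8% final.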
Lipid droplet – inhibitors of hepatocyte lipid droplet formation, primary screen, imaging, high-throughput imaging, BODIPY stain. AML12 mouse hepatocytes, oleate lipid droplets. inhibition, % at 6.5 µM. 240,000 compounds, 0.4% hits;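 active = lipid droplet intensity inhibited by at least 50%, with more than 500 cells counted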
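Material – mouse AML12 hepatocyte cell line, fixed after treatment · Compound dosing – one dose, 6.5 µM compound · Times – compound with oleate, overnight · Measured by – Image-based BODIPY and DAPI two-channel analysis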
core dimer inh – inhibitors of HCV core protein dimerization, primary screen, biochemical, TR-FRET, high-throughput; AID 1899, 2009; TR-FRET GST/Flag-core106 dimerization, 1536-well; 300,000 compounds, 0.33% hits; inhibition, % at 5 µM;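 active = inhibition above the mean of all tested compounds plus 3 SD, set per screening campaign, cut at about 45% in these data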
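Assay system – GST-tagged and Flag-tagged HCV core protein residues 1-106 · Quantity – core106 proteins, GST 13.5 nM and Flag 17 nM · Benchmarks – unlabelled core106 and no-GST-core106 wells · Read-out basis – percent inhibition of core106 dimerization signal · Detection – time-resolved FRET, ex 340 nm, em 617 and 671 nm · Schedule – 4 h at 22.5 °C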
NS3 hel confirm – HCV NS3 helicase inhibitors, retest, confirmation, biochemical, Cy5 molecular beacon fluorescence, triplicate. 1,600 compounds, 31% hits. shares compounds with NS3 helicase inh. NS3 helicase DNA unwinding. inhibition, % at 10.9 µM;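 active = inhibition above the mean of all tested compounds plus 3 SD, cutoff set per campaign, cut at about 36% in these data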
FID counter trip – compounds displacing fluorescent DNA intercalator, artefact control for HCV NS3 helicase inhibitor project, biochemical, FID fluorescence, triplicate | shares compounds with NS3 helicase inh | DNA fluorescent intercalator displacement | inhibition, % at 7.9 µM | 1,600 compounds, 4% hits | AID 1945, 2009; in the data active = inhibition above about 37%;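 note: 0% = vehicle and 100% = reference compound; higher means more displacement of ethidium bromide from the DNA hairpin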
FID counter DR – compounds displacing fluorescent intercalator from DNA, dose response, counter-screen for HCV NS3 helicase inhibitor project, biochemical, fluorescence | shares compounds with NS3 helicase inh | fluorescent intercalator displacement from DNA | IC50, µM | 120 tested, under 10 active; call rule not given here
* marks the source's active call; other numbers are inactive results; i = inactive; / = no result given.

SMILES	TbMetRS inhib	NS3 helicase inh	Lipid droplet	core dimer inh	NS3 hel confirm	FID counter trip	others
O=C(NCCS(=O)(=O)N1CCN(c2ccccc2)CC1)C1CCCCC1	-0.3	/	/	/	/	/
Cc1cc(NC(=O)c2ccc([N+](=O)[O-])cc2Cl)ccc1NC(=O)c1ccco1	-0.4	36.5*	12.6	-4.1	-7.8	14.4
CC(C)C(C(=O)O)N1C(=O)/C(=C/C=C/c2ccco2)SC1=S (stereo not drawn)	0.2	44.5*	/	57.2*	77.9*	17.6
C=CCN1C(=O)/C(=c2\sc3nc(=O)c(Cc4ccc(OC)c(OC)c4)nn3c2=O)c2ccccc21	-0.4	45.9*	5.9	3.6	-2.0	-3.7
O=C(NC1CCCC1)C1CCN(S(=O)(=O)c2ccccc2)CC1	-0.5	-3.6	-5.9	1.2	/	/
CCCN(CC(=O)Nc1ccccc1OC)C(=O)Cn1[nH]c(=O)c2ccccc2c1=O	0.0	/	/	/	/	/
CC1O[C@@H](OC2C(O)C(O)C(CO)O[C@H]2OC2C[C@]3(C)C(CC(O)C4[C@@H]([C@]5(C)CC[C@@H](C(C)(C)O)O5)CC[C@]43C)[C@@]3(C)CCC(O)C(C)(C)C23)C(O)C(O)C1O (stereo partly drawn)	-0.2	/	/	/	/	/
CCN(CC)C(=O)c1ccc(NS(=O)(=O)c2ccc3[nH]c(=O)[nH]c3c2)cc1	0.2	0.3	-2.4	/	/	/
C/C(=N\NC(=O)c1cc2ccccc2cc1O)c1ccc(C)o1	0.2	46.8*	6.7	-6.7	9.9	-8.9
Cc1cc(N2C(=O)C(O)=C(C(=O)c3ccco3)C2c2cccc(Oc3ccccc3)c2)no1 (stereo not drawn)	-0.1	65.9*	6.3	5.6	115.5*	2.1	FID counter DR=>79.4
O=C(O)c1cc(-c2ccc(Cl)c(Cl)c2)n(-c2ccccc2)n1	-0.5	9.9	-1.3	4.5	/	/
Cc1ccc(C(CCN(Cc2ccccc2)C(=O)c2ccco2)c2ccco2)cc1 (stereo not drawn)	-0.7	53.9*	10.1	37.7	54.8*	-29.7	FID counter DR=>79.4
Cc1cccc(C(=O)c2c(N)sc3c2CCC(C)C3)c1 (stereo not drawn)	-0.4	7.7	-5.5	43.3	/	/
Cc1ccc(C(=O)/C=C/c2cc(Br)cc(Br)c2O)o1	-0.6	36.9*	-19.5	20.2	48.4*	7.7	FID counter DR=>79.4
Cc1ccccc1NC(=O)c1sc2nc3c(c(-c4ccco4)c2c1N)CCCC3	-0.4	44.0*	5.3	5.6	-12.2	-26.6
CCOC(=O)c1sc(N2C(=O)C(O)=C(C(=O)c3ccco3)C2c2cccc([N+](=O)[O-])c2)nc1C (stereo not drawn)	-0.5	104.6*	6.5	16.7	115.4*	23.7
COc1ccc(Br)c(C(=O)OCC(=O)NC2CCCCCCC2)c1	-0.1	/	/	/	/	/
O=C1c2cccc3cccc(c23)C(c2nc3ccccc3[nH]2)N1C1CC1 (stereo not drawn)	-0.6	/	/	/	/	/
COc1ccc(C2C(C#N)=C(N)Oc3cc4c(cc32)OCO4)cc1 (stereo not drawn)	0.0	39.8*	0.4	-0.3	-15.6	-8.9
Cc1ccccc1COc1ccc(-c2nnn(CC(=O)O)n2)cc1	0.1	39.7*	-2.9	/	26.6	-14.9
COC(=O)C1=C(C)NC(C)=C(C(=O)OC)C1c1ccc(-c2cc(Cl)ccc2Cl)o1	-0.7	15.3	-7.7	-1.4	/	/
CC(C)CNC(=O)C1Nc2ccccc2C2C=CCC12 (stereo not drawn)	-0.2	/	/	18.8	/	/
Cc1ccc(C2=CSC3=NS(=O)(=O)CCN23)cc1	-1.3	11.9	8.8	-0.5	/	/
COc1ccc2[nH]c3c(=O)n(CCCC(=O)NC4CCCCC4C)c(=S)[nH]c3c2c1 (stereo not drawn)	0.6	41.6*	21.7	4.9	39.7*	-10.9	FID counter DR=>79.4
N=C1S/C(=C\c2ccc(-c3ccccc3C(=O)O)o2)C(=O)N1c1ccc2c(c1)OCO2	-0.1	18.7	23.4	/	/	/
CCCOC(=O)/C(=C\C=C\c1ccco1)NC(=O)c1ccccc1	-1.1	40.3*	-12.4	28.5	-5.5	-13.6
